MrgX1 antag: human MrgX1 receptor antagonism, primary screen; Q96LB2; MRGX1-HEK293 calcium flux, Fluo-4, BAM8-22 antagonism; hits give low values; B-score at 10 µM; actives 1.3% (n = 310,000); AID 588676;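 active = calcium-response B-score plate-corrected more than 3 library SD below zero, starting fluorescence within 5 deviations, no agonist response on first addition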;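 also: peak minus trough fluorescence over baseline after final BAM8-22 challenge near maximal dose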
Target sequence (Q96LB2 whole entry, looked up): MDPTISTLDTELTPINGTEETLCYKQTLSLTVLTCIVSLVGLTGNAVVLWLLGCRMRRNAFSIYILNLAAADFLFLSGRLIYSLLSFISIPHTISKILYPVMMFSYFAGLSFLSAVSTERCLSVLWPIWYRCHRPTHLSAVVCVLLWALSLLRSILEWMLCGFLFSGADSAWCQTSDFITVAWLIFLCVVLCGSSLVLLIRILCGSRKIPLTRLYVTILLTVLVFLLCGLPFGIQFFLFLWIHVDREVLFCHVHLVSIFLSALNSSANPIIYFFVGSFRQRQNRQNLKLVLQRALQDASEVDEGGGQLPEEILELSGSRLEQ
RGS4 inh: human RGS4 inhibition. P49798. HEK293 M3R/RGS4 inducible, Fluo-4 calcium flux; hits give high values; triggered by carbachol at its EC20. actives 0.45% (n = 310,000). B-score at 10 µM;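 active = B-score, a plate-corrected calcium signal, over three deviations above library mean, with baseline fluorescence within five deviations of library mean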;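 also: RGS4 expression induced by doxycycline in cells with stable M3 receptor; B-score is computed from the integrated fluorescence ratio over baseline after carbachol; higher B-score means a larger calcium signal and so more RGS4 inhibition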
Target sequence (P49798 whole entry, looked up): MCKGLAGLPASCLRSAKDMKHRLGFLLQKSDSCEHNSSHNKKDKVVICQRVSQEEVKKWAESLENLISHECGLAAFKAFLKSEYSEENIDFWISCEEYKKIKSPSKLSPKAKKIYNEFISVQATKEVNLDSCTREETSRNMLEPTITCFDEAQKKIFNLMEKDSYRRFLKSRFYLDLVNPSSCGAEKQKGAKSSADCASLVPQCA
MrgX1 agonist: agonists of human MrgX1 receptor. MrgX1-HEK293 cells, Fluo-4 calcium fluorescence, agonist mode; hits give high values. B-score at 10 µM. actives 0.44% (n = 310,000). Q96LB2;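 active = calcium response B-score plate-corrected fluorescence ratio at least 3 library SD, with starting fluorescence B-score inside 5 SD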
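Material: HEK293 cells stably expressing human MrgX1 receptor | Quantity: 15,000 cells per well | Times: Cells plated overnight, dye loaded 0.5 h 37 °C, 0.5 h room temperature | Measured by: Kinetic Fluo-4 NW fluorescence of intracellular calcium | Control set: Positive and negative controls per plate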
MrgX1 PAM: human MrgX1 positive allosteric modulation, primary screen; Q96LB2; MrgX1-HEK293, Fluo-4 calcium flux, FDSS; hits give high values; B-score at 10 µM; actives 0.63% (n = 310,000);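 active = plate-corrected calcium response at least 3 library SD above typical, normal starting fluorescence, not activating the receptor alone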;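 also: compound read alongside a low EC10 to EC30 dose of BAM8-22 agonist; peak minus trough fluorescence over baseline measured at the second addition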
RGS4 act: potentiators or activators of RGS4; HEK293 M3R/inducible RGS4, carbachol calcium flux Fluo4; hits give low values; AID 463111; B-score at 10 µM; actives 0.92% (n = 310,000);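 active = B-score of the integrated calcium signal more than 4 SD below the library mean, with starting fluorescence not abnormally high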;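 also: negative B-score means reduced calcium response which marks RGS4 activation or potentiation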
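test system = HEK293 cells with stable M3R and inducible RGS4 | schedule = recording 10 s baseline at 1 Hz, 100 s post-agonist | technique = Fluo4-AM (2 µM) calcium-flux fluorescence, kinetic read | measure = Agonist-evoked peak-minus-minimum fluorescence over baseline, integrated ratio, B score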
MrgX1 ag confirm: confirmation of human MrgX1 receptor agonists | shares compounds with MrgX1 agonist | MrgX1-HEK293, Fluo-4 calcium fluorescence, FDSS | activation, % at 10 µM | actives 78% (n = 600);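 active = calcium signal rise, corrected for plate position, at least 3 library SD high, with starting brightness within 5 such deviations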
HEK293 Ca flux: counter-screen for MrgX1 antagonists: effect in parental HEK293 cells; actives 2% (n = 4,000); shares compounds with MrgX1 antag; AID 624111; fluorescence ratio F(max-min)/F0 at 10 µM; Fluo-4 calcium fluorescence, FDSS;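 active = duplicate-averaged calcium fluorescence ratio at least three times the standard deviation of buffer wells, a nonspecific response in parental cells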
HEK293 Ca counter: activity in parental HEK293 cells without MrgX1; fluorescence ratio F(max-min)/F0 at 10 µM; parental HEK293 calcium flux, Fluo-4 fluorescence ratio; hits give high values; actives 0.4% (n = 4,000); shares compounds with MrgX1 antag;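 active = calcium fluorescence ratio, averaged over duplicates, at least 3 SD of the buffer-well ratio, meaning a nonspecific response in receptor-free cells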;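 also: untransfected parental HEK293 lacking MrgX1 used as counterscreen for MrgX1 allosteric activators; fluorescence change taken during the second addition on a kinetic imager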
HEK293 Ca cntr2: activity in parental HEK293 cells lacking MrgX1 receptor; shares compounds with MrgX1 antag; Fluo-4 calcium fluorescence (FDSS); hits give high values; fluorescence ratio F(max-min)/F0 at 10 µM; actives 8.7% (n = 4,000);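 active = calcium fluorescence ratio at least three times the spread of buffer wells, meaning a non-specific response in parental cells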
The depositor's hits bear a star. This is a sample that favours compounds with a hit; in the whole collection about 3.5% have one here.

CCCCn1c(N)c(N(CCOC)C(=O)CSc2n[nH]c(-c3ccc(OC)cc3)n2)c(=O)[nH]c1=O was read as MrgX1 antag inactive, RGS4 inh inactive, MrgX1 agonist inactive, MrgX1 PAM inactive and RGS4 act inactive.
`Cc1ccccc1C(=O)NNC(=S)NC(=O)c1cccs1` gave MrgX1 antag inactive, RGS4 inh inactive, MrgX1 agonist 79.4*, MrgX1 PAM inactive, RGS4 act inactive, MrgX1 ag confirm 651.3%*, HEK293 Ca flux inactive, HEK293 Ca counter inactive and HEK293 Ca cntr2 130*.
Screening O=C(CCl)N(c1ccc(Cl)cc1)c1c[nH]c2ccccc12 returned MrgX1 antag inactive, RGS4 inh inactive, MrgX1 agonist 29.8*, MrgX1 PAM inactive, RGS4 act inactive, MrgX1 ag confirm 145.7%*, HEK293 Ca flux inactive, HEK293 Ca counter inactive and HEK293 Ca cntr2 inactive.
For CCCOc1ccc(C(=O)NNC(=S)NC(=O)c2ccco2)cc1 the results were MrgX1 antag inactive, RGS4 inh inactive, MrgX1 agonist 146*, MrgX1 PAM inactive, RGS4 act inactive, MrgX1 ag confirm 661.1%*, HEK293 Ca flux inactive, HEK293 Ca counter inactive and HEK293 Ca cntr2 127*.
For O=c1[nH][nH]c(-c2ccccc2)c1C=Nc1ccc(OC(F)(F)F)cc1 the results were MrgX1 antag inactive, RGS4 inh inactive, MrgX1 agonist 33.3*, MrgX1 PAM inactive, RGS4 act inactive, MrgX1 ag confirm 183.9%*, HEK293 Ca flux inactive, HEK293 Ca counter inactive and HEK293 Ca cntr2 inactive.
O=C(CCN1CCC(c2ccccc2)C1)c1cccs1 (centres undefined) was read as MrgX1 antag inactive, RGS4 inh inactive, MrgX1 agonist 43.7*, MrgX1 PAM inactive, RGS4 act inactive, MrgX1 ag confirm 140.1%*, HEK293 Ca flux inactive, HEK293 Ca counter inactive and HEK293 Ca cntr2 inactive.
For CC1=CCC2C(=O)N(c3ccc(N4CCOCC4)cc3)C(=O)C2C1 (centres undefined) the results were MrgX1 antag inactive, RGS4 inh inactive, MrgX1 agonist inactive, MrgX1 PAM inactive and RGS4 act inactive.
`c1ccc(CNc2ncnc3scc(-c4cccs4)c23)nc1` gave MrgX1 antag inactive, RGS4 inh inactive, MrgX1 agonist 26.5*, MrgX1 PAM inactive, RGS4 act inactive, MrgX1 ag confirm 159.9%*, HEK293 Ca flux inactive, HEK293 Ca counter inactive and HEK293 Ca cntr2 inactive.
`COc1ccc(CNC(=O)CC2Sc3ccccc3NC2=O)cc1` (centres undefined) gave MrgX1 antag inactive, RGS4 inh inactive, MrgX1 agonist inactive, MrgX1 PAM inactive and RGS4 act inactive.
CC(=O)Nc1cccc(OC(=O)c2ccoc2C)c1 was read as MrgX1 antag inactive, RGS4 inh inactive, MrgX1 agonist 32.9*, MrgX1 PAM inactive, RGS4 act inactive, MrgX1 ag confirm 128.5%*, HEK293 Ca flux inactive, HEK293 Ca counter inactive and HEK293 Ca cntr2 45.9*.
`CSc1ncccc1C(=O)NCCc1ccc(S(N)(=O)=O)cc1` gave MrgX1 antag inactive, RGS4 inh inactive, MrgX1 agonist 32.8*, MrgX1 PAM inactive, RGS4 act inactive, MrgX1 ag confirm inactive, HEK293 Ca flux inactive, HEK293 Ca counter inactive and HEK293 Ca cntr2 inactive.
Screening COc1ccc(C(=O)NC(=S)NNC(=O)c2ccc(C)cc2)cc1 returned MrgX1 antag inactive, RGS4 inh inactive, MrgX1 agonist 149*, MrgX1 PAM inactive, RGS4 act -7.28*, MrgX1 ag confirm 658.7%*, HEK293 Ca flux inactive, HEK293 Ca counter inactive and HEK293 Ca cntr2 133*.

Screening results (PubChem)
